Test results: publication PMC4489158 (Biochemistry, 2009)

What was measured:
[1] = tested on: γ-secretase processing of APP (APP CTFs); assay: CTF accumulation in intact CHO cells expressing APP-His; assay type: cell-based, Chinese hamster; details: overnight (14 h)
In short: (§1)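 CHO cells stably expressing full-length human His-tagged APP or APLP1 (zeocin selection) were grown to confluence in six-well plates, then treated overnight (~14 h) with test compound or vehicle. Cells were lysed in NP-40 buffer with protease inhibitors. Equal protein (BCA) was immunoblotted with TetraHis antibody and ECL. CTF bands were quantified as fold over vehicle, with at least three measurements, and significance was assessed by two-way ANOVA.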

[2] = tested on: γ-secretase processing of APLP1 (APLP1 CTFs); assay: CTF accumulation in intact CHO cells expressing APLP1-His; assay type: cell-based, Chinese hamster; details: overnight (14 h)
In short: as §1

[3] = tested on: γ-secretase (Aβ42, Aβ38, Aβ40 production); details: cited from earlier work
[4] = tested on: γ-secretase cleavage of APLP1 (APLP1 ICD production); assay: ICD in vitro generation; assay type: biochemical, human; details: for effect on ICD production from APLP1: tested between 100 and 500 µM
[5] = biological target: γ-secretase cleavage of APP (APP ICD production) (Cricetulus griseus, UniProt A0A061HTR1+A0A061IL97+A0A8C2QG42+G3HNF2); assay: ICD in vitro generation; assay type: biochemical, human; details: for effect on ICD production from APP: tested between 100 and 500 µM; for concentration at which APP ICD production is decreased: microsomes
[6] = biological target: γ-secretase cleavage of APLP2 (APLP2 ICD production) (Cricetulus griseus, UniProt A0A061HTR1+A0A061IL97+A0A8C2QG42+G3HNF2); assay: ICD in vitro generation; assay type: biochemical, human; details: for effect on ICD production from APLP2: tested between 100 and 500 µM
[7] = cited from earlier work

## C[C@H](NC(=O)Cc1cc(F)cc(F)c1)C(=O)N[C@H]1N=C(c2ccccc2)c2ccccc2N(C)C1=O [compound E, (2S)-2-{[(3,5-Difluorophenyl)acetyl]amino}-N-[(3S)-1-methyl-2-oxo-5-phenyl-2,3-dihydro-1H-1,4-benzodia-zepin-3-yl]propanamide]
[1]
  concentration needed for a 2-fold increase in CTF band signal, APP: 0.27 ± 0.01 nM
[2]
  concentration needed for a 2-fold increase in CTF band signal, APLP1: 0.24 ± 0.22 nM

## propan-2-yl 2-[4-(4-chlorobenzoyl)phenoxy]-2-ethylpropanoate [fenofibrate]
[3]
  effect on level of production of Aβ38: reduces
  effect on level of production of Aβ42: increases
  effect on levels of Aβ40: almost unchanged
[4]
  effect on ICD production from APLP1: unaffected
[5]
  effect on ICD production from APP: unaffected
[6]
  effect on ICD production from APLP2: unaffected

## C[C@@H](C(=O)O)c1ccc(-c2ccccc2)c(F)c1 [R-flurbiprofen, 2-(3-fluoro-4-phenylphenyl)propanoate]
[3]
  effect on Aβ38 levels: increase
  effect on Aβ42 levels: reducing
[4]
  effect on ICD production from APLP1: unaffected
[7]
  brain penetrance: poor
[5]
  concentration at which APP ICD production is decreased: ≥ 400 µM
  effect on ICD production from APP: weakly inhibited
[6]
  effect on ICD production from APLP2: weak inhibitory effect

## CC(C(=O)O)c1cccc(Oc2cc(Cl)cc(Cl)c2)c1 (centres unmarked) [FT-9, 2-[3-(3,5-dichlorophenoxy)phenyl]propanoic acid]
[4]; 500 µM, highest concentration tested
  reduction of APLP1 ICDs: ~ 38%
[4]; microsomes
  concentration at which APLP1 ICD production is decreased: ≥ 100 µM
[1]
  concentration causing accumulation of APP CTFs: ≥ 5 µM
  concentration required to cause a 2-fold increase in APP CTFs: 3.4 ± 0.4 µM
[2]
  concentration causing significant accumulation of APLP1 CTFs: ≥ 20 µM
  concentration required to cause a 2-fold increase in APLP1 CTFs: 25.7 ± 8.9 µM
[5]
  concentration at which APP ICD production is decreased: ≥ 100 µM
[5]; read-out: reduction of APP ICDs
  inhibition at 500 µM: 70 to 75%
[6]; microsomes
  concentration at which APLP2 ICD production is decreased: ≥ 100 µM
[6]; read-out: reduction of APLP2 ICDs
  inhibition at 500 µM: 70 to 75%

## C[C@H](NC(=O)Cc1cc(F)cc(F)c1)C(=O)NC(C(=O)OC(C)(C)C)c1ccccc1 (stereo partly drawn) [DAPT, N-[N-(3,5-difluoro-phenacetyl)-l-alanyl]-S-phenylglycine tert-butyl ester]
[4]; read-out: IC50 of γ-secretase processing of APLP1 (ICD production)
  IC50: 95.7 nM
